# Laboratory results as given in ChEMBL document CHEMBL1145092, “Soft antimicrobial agents: synthesis and activity of labile environmentally friendly long chain quaternary ammonium compounds” (J Med Chem, 2003).
# Experiments:
# [1] = (§1) Half life (t1/2) was determined; assay type: ADME
# Outline: (§2)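 Hydrolytic stability: compound from a 0.1 mg/mL ethanol stock was spiked into 10 mM phosphate buffer, pH 6, and held at 60 °C (±0.2 °C). Periodic HPLC or LC-MS/MS analysis was run, and k_obs came from linear regression of peak integration (n = 3). Selected compounds were also tested in diluted (1:4) agar at 37 °C.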
# Escherichia coli = assay: Minimum concentration required to inhibit Escherichia coli ATCC 25922; assay type: functional
# Outline: (§3)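 Broth doubling-dilution MIC in Mueller Hinton broth against ATCC quality-control strains, incubated 24 h at 37 °C in ambient air. Poorly water-soluble compounds were dissolved in minimal DMSO. Values are in µg/mL.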
# Enterococcus faecalis [2] = assay: Minimum concentration required to inhibit Enterococcus faecalis ATCC 29212; assay type: functional; outline: as §3
# Human alphaherpesvirus 1 [3] = assay: Tested for antiviral activity against HSV-1 at a concentration of 100 ug/mL after 2 hr of treatment at 37 degrees C; assay type: functional, herpes simplex virus
# Outline: (§4)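 HSV-1 strain MacIntyre stock (10^6.5–10^7.5 TCID50/100 µL) was mixed 1:1 with twofold compound dilutions made in RPMI-1640 with 2% FBS from a 1 mg/mL HBSS stock; concentrations are final. Mixtures were held 2 h at 37 °C, then diluted 10-fold to stop. Residual titer was measured on Vero monolayers by 10-fold dilutions in quadruplicate wells, scoring CPE daily for 5 days at 37 °C and 5% CO2. Titers were calculated by Reed–Muench as log10 TCID50/0.1 mL, mean of three, against a virus-plus-medium control.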
# Human alphaherpesvirus 1 [4] = assay: Tested for antiviral activity against HSV-1 at a concentration of 12.5 ug/mL after 2 hr of treatment at 37 degrees C; assay type: functional, herpes simplex virus; outline: as §4
# Human alphaherpesvirus 1 [5] = assay: Tested for antiviral activity against HSV-1 at a concentration of 25 ug/mL after 2 hr of treatment at 37 degrees C; assay type: functional, herpes simplex virus; outline: as §4
# Human alphaherpesvirus 1 [6] = assay: Tested for antiviral activity against HSV-1 at a concentration of 50 ug/mL after 2 hr of treatment at 37 degrees C; assay type: functional, herpes simplex virus; outline: as §4
# Human alphaherpesvirus 1 [7] = assay: Tested for antiviral activity against HSV-1 at a concentration of 6.25 ug/mL after 2 hr of treatment at 37 degrees C; assay type: functional, herpes simplex virus; outline: as §4
# Pseudomonas aeruginosa = assay: Minimum concentration required to inhibit Pseudomonas aeruginosa ATCC 27853; assay type: functional; outline: as §3
# Staphylococcus aureus [8] = assay: Minimum concentration required to inhibit Staphylococcus aureus ATCC 25923; assay type: functional; outline: as §3
# Staphylococcus aureus [9] = assay: Tested for antibacterial activity against Staphylococcus aureus; assay type: functional
# [10] = as §1; assay type: functional; outline: as §2
# Enterococcus faecalis [11] = assay: Minimum concentration required to inhibit enterococcus faecalis ATCC 29212; assay type: functional; outline: as §3
Structure (SMILES),Log t1/2 [1],MIC (Escherichia coli),MIC (Enterococcus faecalis [2]),MIC (Pseudomonas aeruginosa),MIC (Staphylococcus aureus [8]),Log 1/MIC (Staphylococcus aureus [9]),MIC (Enterococcus faecalis [11]),MLC (Escherichia coli),MLC (Enterococcus faecalis [2]),Log TCID50 (Human alphaherpesvirus 1 [3]),Log TCID50 (Human alphaherpesvirus 1 [4]),Log TCID50 (Human alphaherpesvirus 1 [5]),Log TCID50 (Human alphaherpesvirus 1 [6]),Log TCID50 (Human alphaherpesvirus 1 [7]),MLC (Pseudomonas aeruginosa),MLC (Staphylococcus aureus [8]),Log t1/2 [10]
CCCCCCCCCCCCCCCCCC(=O)OCC[n+]1ccccc1.[Br-],0.9,500 µg/mL,8 µg/mL,250 µg/mL,1 µg/mL,0,,500 µg/mL,8 µg/mL,1.3,6.1,2.9,1.63,6.9,250 µg/mL,2 µg/mL,
CCCCCCCCCCCCCCCC(=O)OCCC[n+]1ccccc1,2.36,250 µg/mL,1 µg/mL,500 µg/mL,< 0.25 µg/mL,0.6,,250 µg/mL,4 µg/mL,,,,,,500 µg/mL,1 µg/mL,
CCCCCCCC(=O)OCC[n+]1ccccc1.[Br-],0.62,1000 µg/mL,> 2000 µg/mL,> 2000 µg/mL,500 µg/mL,-2.69,,1000 µg/mL,>2000 µg/mL,,,,,,>2000 µg/mL,500 µg/mL,
CCCCCCCCCCCCNC(=O)C[n+]1ccccc1,0.92,125 µg/mL,4 µg/mL,125 µg/mL,4 µg/mL,-0.6,,125 µg/mL,8 µg/mL,1.5,6.57,5.4,1.5,,125 µg/mL,4 µg/mL,
CCCCCCCCCCCC(=O)OC[n+]1ccccc1.[Cl-],,100 µg/mL,10 µg/mL,3200 µg/mL,50 µg/mL,-1.51,,400 µg/mL,200 µg/mL,,,,,,3200 µg/mL,50 µg/mL,0.31
CCCCCCCCCCCC(=O)OCC[N+](CCCC)(CCCC)CCCC,0.27,125 µg/mL,4 µg/mL,500 µg/mL,2 µg/mL,-0.3,,125 µg/mL,16 µg/mL,0.5,7,6.63,6,7,1000 µg/mL,8 µg/mL,
CCCCCCCCCCCCCCCCOC(=O)C[n+]1ccccc1,-0.9,6400 µg/mL,> 12800 µg/mL,6400 µg/mL,12800 µg/mL,-4.1,,12800 µg/mL,>12800 µg/mL,,,,,,6400 µg/mL,12800 µg/mL,

# Molecules with a lower MIC (Escherichia coli), results first:
Log t1/2 [1],MIC (Escherichia coli),MIC (Enterococcus faecalis [2]),MIC (Pseudomonas aeruginosa),MIC (Staphylococcus aureus [8]),Log 1/MIC (Staphylococcus aureus [9]),MIC (Enterococcus faecalis [11]),Structure (SMILES),MLC (Escherichia coli),MLC (Enterococcus faecalis [2]),Log TCID50 (Human alphaherpesvirus 1 [3]),Log TCID50 (Human alphaherpesvirus 1 [4]),Log TCID50 (Human alphaherpesvirus 1 [5]),Log TCID50 (Human alphaherpesvirus 1 [6]),Log TCID50 (Human alphaherpesvirus 1 [7]),MLC (Pseudomonas aeruginosa),MLC (Staphylococcus aureus [8]),Log t1/2 [10]
,64 µg/mL,8 µg/mL,250 µg/mL,2 µg/mL,,,CCCCCCCCCCCCCCCC(=O)OCC[N+](CC)(CC)CC.[Br-],64 µg/mL,16 µg/mL,0.8,7,6.33,5.73,,250 µg/mL,4 µg/mL,
0.33,25 µg/mL,2 µg/mL,200 µg/mL,< 6.25 µg/mL,-0.9,,CCCCCCCCCCCC(=O)OCC[n+]1ccccc1.[Br-],100 µg/mL,100 µg/mL,1.63,6.8,6.73,6.73,7.03,200 µg/mL,50 µg/mL,
1.17,62 µg/mL,4 µg/mL,250 µg/mL,8 µg/mL,-0.9,,CCCCCCCC/C=C/CCCCCCCC(=O)OCC[n+]1ccccc1.[Br-],125 µg/mL,62 µg/mL,,,,,,250 µg/mL,16 µg/mL,
,60 µg/mL,7.5 µg/mL,250 µg/mL,2 µg/mL,,,CCCCCCCCCCCCCCCC(=O)NCC[n+]1ccccc1.[Cl-],,,0.8,6.07,2.9,0.9,6.47,,,
1.1,32 µg/mL,,250 µg/mL,1 µg/mL,0,8 µg/mL,CCCCCCCCCCCCCCCC(=O)OCC[n+]1ccccc1.[Br-],32 µg/mL,8 µg/mL,,,,,,1000 µg/mL,1 µg/mL,
